Results from ChEMBL document CHEMBL4028906, “Allosteric Inhibitors of SHP2 with Therapeutic Potential for Cancer Treatment” (J Med Chem, 2017).
The source made the active and inactive calls. No cut-off for these calls is given here.

Biological target: T1, Tyrosine-protein phosphatase non-receptor type 11 (Homo sapiens) (UniProt Q06124)
T1 sequence (whole entry): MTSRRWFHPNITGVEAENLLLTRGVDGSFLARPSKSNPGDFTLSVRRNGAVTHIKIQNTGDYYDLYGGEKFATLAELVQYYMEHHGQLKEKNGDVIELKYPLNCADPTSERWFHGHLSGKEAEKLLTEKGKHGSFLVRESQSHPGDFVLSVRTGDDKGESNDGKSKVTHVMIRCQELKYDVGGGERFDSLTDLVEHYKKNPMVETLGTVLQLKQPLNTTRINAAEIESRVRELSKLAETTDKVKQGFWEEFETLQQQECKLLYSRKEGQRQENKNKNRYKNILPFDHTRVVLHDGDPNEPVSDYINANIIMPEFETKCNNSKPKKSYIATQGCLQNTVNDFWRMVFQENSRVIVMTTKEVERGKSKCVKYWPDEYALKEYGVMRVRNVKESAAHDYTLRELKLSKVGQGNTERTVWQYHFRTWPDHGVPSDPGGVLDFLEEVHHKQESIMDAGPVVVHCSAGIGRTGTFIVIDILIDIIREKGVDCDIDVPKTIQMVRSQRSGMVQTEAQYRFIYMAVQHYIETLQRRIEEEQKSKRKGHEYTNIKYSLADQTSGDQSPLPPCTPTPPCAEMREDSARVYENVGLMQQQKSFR
Assay: Allosteric inhibition of SHP2 in human SF268 cells stably expressing Yap-Luc reporter assessed as reduction in YAP transcriptional activity at 3 to 12 uM after 12 hrs by Yap-luciferase reporter gene assay
Type: cell-based
Method in brief: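 SF268 cells stably carrying a Yap-Luc reporter, in RPMI-1640 on 96-well plates, given inhibitor at 3, 6 and 12 μM on day 1. After 12 h, lysates read for Renilla luciferase, normalized to CellTiter-Glo signal; mean±s.d., n=3.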

| SMILES | inhibition |
| --- | --- |
| CC1(N)CCN(c2nc(-c3cc4ccccc4s3)cs2)CC1 | inactive |

Biological target: T1, Tyrosine-protein phosphatase non-receptor type 11 (Homo sapiens)
Assay: Allosteric inhibition of SHP2 in human NCI-H661 cells assessed as downregulation of phosphorylated AKT levels at 20 uM after 2 hrs by Western blot analysis
Type: cell-based
Method in brief: (§1)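 NCI-H661 cells in 6-well plates exposed to inhibitor 2 h at 37 °C. RIPA lysates separated by SDS-PAGE, transferred to PVDF, milk-blocked, probed overnight at 4 °C for pERK1/2, ERK1/2, pAKT and AKT. Repeated at least three times.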

| SMILES | inhibition |
| --- | --- |
| CC1(N)CCN(c2nc(-c3cc4ccccc4s3)cs2)CC1 | inactive |

Biological target: T1, Tyrosine-protein phosphatase non-receptor type 11 (Homo sapiens)
Assay: Allosteric inhibition of SHP2 in human NCI-H661 cells assessed as downregulation of phosphorylated ERK1/2 levels at 20 uM after 2 hrs by Western blot analysis
Type: cell-based
Method in brief: as §1

| SMILES | inhibition |
| --- | --- |
| CC1(N)CCN(c2nc(-c3cc4ccccc4s3)cs2)CC1 | inactive |

Tested on: not listed separately
Assay: Allosteric inhibition of SHP2 E76A mutant (unknown origin) expressed in Escherichia coli BL21(DE3) using DIFMUP as substrate preincubated for 20 mins followed by substrate addition measured after 20 mins by phosphatase assay
Set-up: species or system Homo sapiens
Method in brief: (§2)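 His-tagged SHP2 constructs expressed in E. coli BL21(DE3) (0.5 mM IPTG, 5 h, 30 °C) and Ni-column purified. 1.5 nM enzyme preincubated 20 min at room temperature with compound in 0.1 M sodium acetate pH 5.0. DIFMUP then added, 20 min further, fluorescence at 358/455 nm. Eight 3-fold dilutions, duplicate wells, IC50 from at least three independent experiments.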

| SMILES | IC50 [µM] |
| --- | --- |
| CC1(N)CCN(c2nc(-c3ccc4cc(Cl)ccc4c3)cs2)CC1 | 2.68 |
| c1ccc2cc(-c3csc(NCC4CCCNC4)n3)ccc2c1 (stereo unspecified) | 1.49 |
| COc1ccc2cc(-c3csc(N4CCC(C)(N)CC4)n3)ccc2c1 | 2.46 |
| CC1(N)CCN(c2nc(-c3ccc4cc(C(=O)O)ccc4c3)cs2)CC1 | 51.7 |
| CC1(N)CCN(c2cnc(-c3cccc(Cl)c3Cl)c(N)n2)CC1 | 0.12 |
| CC1(N)CCN(c2nc(-c3ccc(-c4ccc(F)cc4)cc3)cs2)CC1 | 14.2 |
| CN1CCC(Nc2nc(-c3ccc4ccccc4c3)cs2)CC1 | 2.81 |
| CC1(C)CC(Nc2nc(-c3ccccc3)cs2)CC(C)(C)N1 | 19.1 |
| CC1(N)CCN(c2nc(-c3ccc(-c4ccc(O)cc4)cc3)cs2)CC1 | 20.3 |
| CC1(N)CCN(c2nc(-c3cc4ccccc4s3)cs2)CC1 | > 100 |
| COC(=O)c1ccc2cc(-c3csc(N4CCC(C)(N)CC4)n3)ccc2c1 | 1.08 |
| CC1(N)CCN(c2nc(-c3cccc(-c4ccc(C#N)cc4)c3)cs2)CC1 | 1.76 |
| CC1(C)CC(Nc2nc(-c3ccc(-c4ccccc4)cc3)cs2)CC(C)(C)N1 | 5.32 |
| CC1(C)CC(Nc2nc(-c3ccc4ccccc4c3)cs2)CC(C)(C)N1 | 2.55 |
| CC1(N)CCN(c2nc(-c3cnc4ccccc4c3)cs2)CC1 | 52.3 |
| CC1(N)CCN(c2nc(-c3cccc4c3oc3ccccc34)cs2)CC1 | 46.5 |
| CC1CN(c2nc(-c3ccc4ccccc4c3)cs2)CC(C)N1 (stereo unspecified) | 12.3 |
| CC1(N)CCN(c2nc(-c3ccc4cc(C#N)ccc4c3)cs2)CC1 | 1.37 |
| CC1(C)CC(Nc2nc(-c3cccc(-c4ccccc4)c3)cs2)CC(C)(C)N1 | 3.27 |
| CC1(N)CCN(c2nc(-c3ccc4ccccc4c3)cs2)CC1 | 1.48 |
| NCC1CCCN(c2nc(-c3ccc4ccccc4c3)cs2)C1 (stereo unspecified) | 52.8 |
| COC(=O)c1ccc(-c2cccc(-c3csc(N4CCC(C)(N)CC4)n3)c2)cc1 | 3.28 |
| c1ccc2cc(-c3csc(NC4CCNCC4)n3)ccc2c1 | 0.73 |
| CC1(N)CCN(c2nc(-c3cccc(-c4ccccc4)c3)cs2)CC1 | 3.62 |
| CC1(N)CCN(c2nc(-c3ccc4cc(F)ccc4c3)cs2)CC1 | 1.27 |
| c1ccc2cc(-c3csc(NC4CCNC4)n3)ccc2c1 (stereo unspecified) | 1.65 |
| CC1(N)CCN(c2nc(-c3ccc4cc(CO)ccc4c3)cs2)CC1 | > 100 |

Biological target: Tyrosine-protein phosphatase non-receptor type 11 (Homo sapiens, UniProt Q06124)
Assay: Allosteric inhibition of SHP2 PTP domain (unknown origin) expressed in Escherichia coli BL21(DE3) using DIFMUP as substrate preincubated for 20 mins followed by substrate addition measured after 20 mins by phosphatase assay
Method in brief: as §2

| SMILES | IC50 [µM] |
| --- | --- |
| CC1(C)CC(Nc2nc(-c3ccccc3)cs2)CC(C)(C)N1 | > 100 |
